Experimental data reported in ChEMBL document CHEMBL1128523, “Non-peptide fibrinogen receptor antagonists. 7. Design and synthesis of a potent, orally active fibrinogen receptor antagonist” (J Med Chem, 1995).
Where a SMILES comes first, the peptide text is derived from it. Bridges are numbered along the chain shown (N, C = ends).

Legend:
Homo sapiens [1] = species on record: Homo sapiens; assay: Concentration required to inhibit the rate of platelet aggregation by 50% was determined with human gel filtered platelets (GFP); assay type: functional
In short: (§1)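 Light-transmittance aggregometry at 37 °C on human gel-filtered platelets (2 × 10^8 platelets/mL) with 0.1 mg/mL human fibrinogen and 1 mM CaCl2; 10 μM ADP added last to start aggregation.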

Canis familiaris [2] = assay: Ex vivo antiplatelet activity was assessed following oral administration at a dose of 1 mg/kg to dogs in the presence of […] and 1 uM of epinephrine at 70 min; assay type: functional; conditions: Canis lupus familiaris
In short: (§2)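 Four conscious mongrel dogs in slings, single oral 1.0 mg/kg crystalline solid in gelatin capsules; citrated venous blood (3.8% citrate) taken at baseline and 20–1440 min. PRP aggregation to ADP or collagen, each with 1 μM epinephrine, as % inhibition vs baseline. Mean ± SEM, n = 4.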

Canis familiaris [3] = assay: Ex vivo antiplatelet activity was assessed following oral administration at a dose of 1 mg/kg to dogs in the presence of […] and 1 uM of epinephrine at 300 min; assay type: functional; conditions: Canis lupus familiaris, 5 h; in short: as §2
Canis familiaris [4] = species on record: Canis familiaris; assay: In vitro concentration required to inhibit the rate of dog platelet aggregation (in platelet rich plasma) by 50% was determined in presence of 10 ug/mL of collagen and 1 uM of epinephrine; assay type: functional; conditions: Canis lupus familiaris
In short: (§3)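 PRP from blood spun at 150g for 5 min, count set to 200 000 cells/mm3 with PPP; 300 μL held 3 min at 37 °C before agonist. Aggregation read as % change in light transmission, PPP = 100%; inhibition relative to baseline response. Mean ± SE, n = 3–7.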

Canis familiaris [5] = assay: Ex vivo antiplatelet activity was assessed following oral administration at a dose of 1 mg/kg to dogs in the presence of 10 uM of collagen and 1 uM of epinephrine at 480 min; assay type: functional; conditions: Canis lupus familiaris, 8 h; in short: as §2
Canis familiaris [6] = species on record: Canis familiaris; assay: Whole blood platelet count was determined as delta% from baseline; assay type: functional, Canis lupus familiaris
In short: (§4)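 Dogs given 1.0 mg/kg orally by capsule (n = 4); 1 mL citrated venous blood per time point (baseline to 1440 min) counted on an automated hematology analyzer; reported as 10^3/μL and Δ% from baseline, mean ± SEM.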

Canis familiaris [7] = assay: Ex vivo antiplatelet activity was assessed following oral administration at a dose of 1 mg/kg to dogs in the presence of […] and 1 uM of epinephrine at 150 min; assay type: functional; conditions: Canis lupus familiaris, 2.5 h; in short: as §2
Canis familiaris [8] = assay: Ex vivo antiplatelet activity was assessed following oral administration at a dose of 1 mg/kg to dogs in the presence of 10 uM of collagen and 1 uM of epinephrine at 40 min; assay type: functional; conditions: Canis lupus familiaris; in short: as §2
Homo sapiens [9] = species on record: Homo sapiens; assay: In vitro concentration required to inhibit the rate of human platelet aggregation (in platelet rich plasma) by 50% was determined in presence of 10 uM of ADP; assay type: functional; in short: as §3
Canis familiaris [10] = species on record: Canis familiaris; assay: In vitro concentration required to inhibit the rate of dog platelet aggregation (in platelet rich plasma) by 50% was determined in presence of 10 uM of ADP and 1 uM of epinephrine; assay type: functional; conditions: Canis lupus familiaris; in short: as §3
Canis familiaris [11] = assay: Ex vivo antiplatelet activity was assessed following oral administration at a dose of 1 mg/kg to dogs in the presence of […] and 1 uM of epinephrine at 1440 min; assay type: functional; conditions: Canis lupus familiaris, 24 h; in short: as §2
Canis familiaris [12] = assay: Ex vivo antiplatelet activity was assessed following oral administration at a dose of 1 mg/kg to dogs in the presence of […] and 1 uM of epinephrine at 0 min; assay type: functional; conditions: Canis lupus familiaris, 0 h; in short: as §2
Canis familiaris [13] = assay: Ex vivo antiplatelet activity was assessed following oral administration at a dose of 1 mg/kg to dogs in the presence of 10 uM of collagen and 1 uM of epinephrine at 350 min; assay type: functional; conditions: Canis lupus familiaris; in short: as §2
Canis familiaris [14] = assay: Ex vivo antiplatelet activity was assessed following oral administration at a dose of 1 mg/kg to dogs in the presence of […] and 1 uM of epinephrine at 200 min; assay type: functional; conditions: Canis lupus familiaris; in short: as §2
Canis familiaris [15] = assay: Ex vivo antiplatelet activity was assessed following oral administration at a dose of 1 mg/kg to dogs in the presence of 10 uM of ADP and 1 uM of epinephrine at 350 min; assay type: functional; conditions: Canis lupus familiaris; in short: as §2
Canis familiaris [16] = assay: Ex vivo antiplatelet activity was assessed following oral administration at a dose of 1 mg/kg to dogs in the presence of 10 uM of ADP and 1 uM of epinephrine at 480 min; assay type: functional; conditions: Canis lupus familiaris, 8 h; in short: as §2
Canis familiaris [17] = assay: Ex vivo antiplatelet activity was assessed following oral administration at a dose of 1 mg/kg to dogs in the presence of 10 uM of collagen and 1 uM of epinephrine at 90 min; assay type: functional; conditions: Canis lupus familiaris, 1.5 h; in short: as §2
Canis familiaris [18] = assay: Ex vivo antiplatelet activity was assessed following oral administration at a dose of 1 mg/kg to dogs in the presence of 10 uM of ADP and 1 uM of epinephrine at 20 min; assay type: functional; conditions: Canis lupus familiaris; in short: as §2
Canis familiaris [19] = assay: Ex vivo antiplatelet activity was assessed following oral administration at a dose of 1 mg/kg to dogs in the presence of […] and 1 uM of epinephrine at 250 min; assay type: functional; conditions: Canis lupus familiaris; in short: as §2
Canis familiaris [20] = assay: Ex vivo antiplatelet activity was assessed following oral administration at a dose of 1 mg/kg to dogs in the presence of 10 uM of ADP and 1 uM of epinephrine at 90 min; assay type: functional; conditions: Canis lupus familiaris, 1.5 h; in short: as §2
Canis familiaris [21] = assay: Ex vivo antiplatelet activity was assessed following oral administration at a dose of 1 mg/kg to dogs in the presence of […] and 1 uM of epinephrine at 20 min; assay type: functional; conditions: Canis lupus familiaris; in short: as §2
Homo sapiens [22] = species on record: Homo sapiens; assay: In vitro concentration required to inhibit the rate of human platelet aggregation (in platelet rich plasma) by 50% was determined in presence of 0.5 U/mL of thrombin and 1 mM GPRP; assay type: functional; in short: as §3
[23] = In vitro concentration required to inhibit the rate of chimp platelet aggregation (in platelet rich plasma) by 50% was determined in presence of 10 ug/mL of collagen; assay type: functional; conditions: Pan troglodytes; in short: as §3
Canis familiaris [24] = assay: Ex vivo antiplatelet activity was assessed following oral administration at a dose of 1 mg/kg to dogs in the presence of 10 uM of ADP and 1 uM of epinephrine at 300 min; assay type: functional; conditions: Canis lupus familiaris, 5 h; in short: as §2
Homo sapiens [25] = species on record: Homo sapiens; assay: In vitro concentration required to inhibit the rate of human platelet aggregation (in platelet rich plasma) by 50% was determined in presence of 10 ug/mL of collagen; assay type: functional; in short: as §3
Homo sapiens [26] = species on record: Homo sapiens; assay: Concentration required to inhibit platelet aggregation by 50%; assay type: functional; in short: as §1
Canis familiaris [27] = assay: Ex vivo antiplatelet activity was assessed following oral administration at a dose of 1 mg/kg to dogs in the presence of 10 uM of ADP and 1 uM of epinephrine at 70 min; assay type: functional; conditions: Canis lupus familiaris; in short: as §2
Canis familiaris [28] = assay: Ex vivo antiplatelet activity was assessed following oral administration at a dose of 1 mg/kg to dogs in the presence of 10 uM of ADP and 1 uM of epinephrine at 200 min; assay type: functional; conditions: Canis lupus familiaris; in short: as §2
Canis familiaris [29] = species on record: Canis familiaris; assay: Whole blood platelet count was determined in 10e3/uL; assay type: functional, Canis lupus familiaris; in short: as §4
Canis familiaris [30] = assay: Ex vivo antiplatelet activity was assessed following oral administration at a dose of 1 mg/kg to dogs in the presence of 10 uM of ADP and 1 uM of epinephrine at 1440 min; assay type: functional; conditions: Canis lupus familiaris, 24 h; in short: as §2
Canis familiaris [31] = assay: Ex vivo antiplatelet activity was assessed following oral administration at a dose of 1 mg/kg to dogs in the presence of 10 uM of ADP and 1 uM of epinephrine at 40 min; assay type: functional; conditions: Canis lupus familiaris; in short: as §2
Canis familiaris [32] = assay: Ex vivo antiplatelet activity was assessed following oral administration at a dose of 1 mg/kg to dogs in the presence of 10 uM of ADP and 1 uM of epinephrine at 150 min; assay type: functional; conditions: Canis lupus familiaris, 2.5 h; in short: as §2
Homo sapiens [33] = species on record: Homo sapiens; assay: In vitro concentration required to inhibit the rate of human platelet aggregation (in platelet rich plasma) by 50% was determined in presence of 10 uM of epinephrine; assay type: functional; in short: as §3
Canis familiaris [34] = assay: Ex vivo antiplatelet activity was assessed following oral administration at a dose of 1 mg/kg to dogs in the presence of 10 uM of ADP and 1 uM of epinephrine at 250 min; assay type: functional; conditions: Canis lupus familiaris; in short: as §2
[35] = In vitro concentration required to inhibit the rate of chimp platelet aggregation (in platelet rich plasma) by 50% was determined in presence of 20 uM of ADP; assay type: functional; conditions: Pan troglodytes; in short: as §3
Canis familiaris [36] = assay: Ex vivo antiplatelet activity was assessed following oral administration at a dose of 1 mg/kg to dogs in the presence of 10 uM of ADP and 1 uM of epinephrine at 0 min; assay type: functional; conditions: Canis lupus familiaris, 0 h; in short: as §2

CC(=O)N[C@H]1CSSC[C@@H](C(=O)O)NC(=O)[C@H](CC(=O)O)NC(=O)CNC(=O)[C@H](CCCN=C(N)N)NC1=O (Ac-CRGDC-OH; disulfide 1-5)
IC50 (Homo sapiens [1]): 680 nM

O=C(O)CCNC(=O)CN1CCC[C@@H](CCC2CCNCC2)C1=O
IC50 (Homo sapiens [1]): 83 nM

C[C@H](CC(=O)O)NC(=O)CN1CCC[C@@H](CCC2CCNCC2)C1=O
inhibition in vivo at 1 mg/kg (Canis familiaris [2]): 79% | inhibition in vivo at 1 mg/kg (Canis familiaris [3]): 67% | IC50 (Canis familiaris [4]): 40 nM | inhibition in vivo at 1 mg/kg (Canis familiaris [5]): 31% | Delta (Canis familiaris [6]): -0.5% [middle of 10 runs] | inhibition in vivo at 1 mg/kg (Canis familiaris [7]): 94% | inhibition in vivo at 1 mg/kg (Canis familiaris [8]): 79% | IC50 (Homo sapiens [9]): 23 nM | IC50 (Canis familiaris [10]): 41 nM | inhibition in vivo at 1 mg/kg (Canis familiaris [11]): 3% | inhibition in vivo at 1 mg/kg (Canis familiaris [12]): 0% | inhibition in vivo at 1 mg/kg (Canis familiaris [13]): 54% | inhibition in vivo at 1 mg/kg (Canis familiaris [14]): 78% | inhibition in vivo at 1 mg/kg (Canis familiaris [15]): 81% | inhibition in vivo at 1 mg/kg (Canis familiaris [16]): 63% | inhibition in vivo at 1 mg/kg (Canis familiaris [17]): 75% | inhibition in vivo at 1 mg/kg (Canis familiaris [18]): 50% | inhibition in vivo at 1 mg/kg (Canis familiaris [19]): 72% | inhibition in vivo at 1 mg/kg (Canis familiaris [20]): 96% | IC50 (Homo sapiens [1]): 32 nM | inhibition in vivo at 1 mg/kg (Canis familiaris [21]): 48% | IC50 (Homo sapiens [22]): 27 nM | IC50 [23]: 40 nM | inhibition in vivo at 1 mg/kg (Canis familiaris [24]): 91% | IC50 (Homo sapiens [25]): 67 nM | IC50 (Homo sapiens [26]): 32 nM | inhibition in vivo at 1 mg/kg (Canis familiaris [27]): 93% | inhibition in vivo at 1 mg/kg (Canis familiaris [28]): 94% | Platelet count (Canis familiaris [29]): 322000 µL⁻¹ | inhibition in vivo at 1 mg/kg (Canis familiaris [30]): 2% | inhibition in vivo at 1 mg/kg (Canis familiaris [31]): 86% | inhibition in vivo at 1 mg/kg (Canis familiaris [32]): 96% | IC50 (Homo sapiens [33]): 36 nM | inhibition in vivo at 1 mg/kg (Canis familiaris [34]): 90% | IC50 [35]: 42 nM | inhibition in vivo at 1 mg/kg (Canis familiaris [36]): 0%

O=C(O)CCNC(=O)CNC(=O)CCCC1CCNCC1
IC50 (Homo sapiens [1]): 8400 nM

C[C@@H](CC(=O)O)NC(=O)CN1CCC[C@@H](CCC2CCNCC2)C1=O
IC50 (Homo sapiens [1]): 7800 nM
